The M2OR odorant receptor database
Residue numbers refer to the chain shown, from its start.

Columns and labels:
Conditions in all cases: stereoisomer not certain
OR7A5 M81I = system: T1, OR7A5 M81I
T1 sequence (whole entry): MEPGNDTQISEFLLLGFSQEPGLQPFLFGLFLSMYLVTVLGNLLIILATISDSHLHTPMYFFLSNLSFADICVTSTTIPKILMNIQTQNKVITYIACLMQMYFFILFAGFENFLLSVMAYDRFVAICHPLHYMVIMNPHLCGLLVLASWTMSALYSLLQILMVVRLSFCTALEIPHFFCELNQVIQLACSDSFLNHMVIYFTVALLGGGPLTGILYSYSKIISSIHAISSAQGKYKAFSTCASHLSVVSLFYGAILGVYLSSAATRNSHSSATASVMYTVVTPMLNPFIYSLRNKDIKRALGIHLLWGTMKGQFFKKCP
Outline: (§1)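 Values were gathered from published papers (main text and supplementary material), with extra details requested from the original authors when needed, and checked for typos and inconsistencies. Each receptor–molecule pair is called responsive (active) if the original authors judged the measured signal statistically different from baseline, and non-responsive (inactive) otherwise. Assay methods varied by source, often transient mammalian cell-line luciferase assays. Recorded details include cell line, G-protein, co-transfected protein and tags.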

OR7C1 (Homo sapiens) = target: T2, OR7C1 (Homo sapiens) (UniProt O76099)
T2 sequence (whole entry): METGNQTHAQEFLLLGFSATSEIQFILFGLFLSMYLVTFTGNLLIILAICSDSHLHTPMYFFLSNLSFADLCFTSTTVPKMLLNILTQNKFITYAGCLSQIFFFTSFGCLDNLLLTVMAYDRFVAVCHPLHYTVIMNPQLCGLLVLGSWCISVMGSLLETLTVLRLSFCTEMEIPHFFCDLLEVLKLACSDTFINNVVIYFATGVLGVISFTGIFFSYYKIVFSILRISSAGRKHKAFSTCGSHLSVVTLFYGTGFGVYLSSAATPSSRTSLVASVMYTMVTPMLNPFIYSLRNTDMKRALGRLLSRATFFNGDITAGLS
Outline: as §1

OR7C1 V126I E171K = system: T3, OR7C1 V126I E171K
T3 sequence (whole entry): T2 sequence (whole entry) with V126I, E171K
Outline: as §1

OR7C2 (Homo sapiens) = target: T4, OR7C2 (Homo sapiens) (UniProt O60412)
T4 sequence (whole entry): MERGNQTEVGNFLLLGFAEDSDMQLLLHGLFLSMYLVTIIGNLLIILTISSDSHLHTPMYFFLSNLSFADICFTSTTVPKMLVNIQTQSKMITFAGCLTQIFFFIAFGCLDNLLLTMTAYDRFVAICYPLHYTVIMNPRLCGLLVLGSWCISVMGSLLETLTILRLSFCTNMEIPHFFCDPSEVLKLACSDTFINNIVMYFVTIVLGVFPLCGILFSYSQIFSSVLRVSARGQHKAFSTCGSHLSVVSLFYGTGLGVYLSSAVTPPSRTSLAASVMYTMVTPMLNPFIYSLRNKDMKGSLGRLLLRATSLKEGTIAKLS
Outline: as §1

OR7D2 (Homo sapiens) = target: T5, OR7D2 (Homo sapiens) (UniProt Q96RA2)
T5 sequence (whole entry): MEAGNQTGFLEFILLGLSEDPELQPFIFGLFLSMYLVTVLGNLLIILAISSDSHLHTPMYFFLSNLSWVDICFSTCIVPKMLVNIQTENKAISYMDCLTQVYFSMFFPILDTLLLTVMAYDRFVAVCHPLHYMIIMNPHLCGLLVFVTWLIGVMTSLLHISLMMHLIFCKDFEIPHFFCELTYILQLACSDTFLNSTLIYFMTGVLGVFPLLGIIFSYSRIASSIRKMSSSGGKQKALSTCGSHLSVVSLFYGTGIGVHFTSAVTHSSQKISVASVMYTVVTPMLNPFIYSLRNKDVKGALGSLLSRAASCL
Outline: as §1

OR7D4 (Homo sapiens) = target: T6, OR7D4 (Homo sapiens) (UniProt Q8NG98)
T6 sequence (whole entry): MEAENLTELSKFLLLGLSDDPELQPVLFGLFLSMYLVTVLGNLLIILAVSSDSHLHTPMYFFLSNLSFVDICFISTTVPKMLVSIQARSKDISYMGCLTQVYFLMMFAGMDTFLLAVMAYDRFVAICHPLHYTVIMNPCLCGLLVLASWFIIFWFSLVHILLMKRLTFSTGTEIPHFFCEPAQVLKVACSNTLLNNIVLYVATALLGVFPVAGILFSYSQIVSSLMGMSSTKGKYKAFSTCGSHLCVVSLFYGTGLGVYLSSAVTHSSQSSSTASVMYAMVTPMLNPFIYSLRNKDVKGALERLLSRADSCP
Outline: as §1

OR7D4 R88W = system: T7, OR7D4 R88W
T7 sequence (whole entry): T6 sequence (whole entry) with R88W
Outline: as §1

OR7D4 = system: T8, OR7D4
T8 sequence (whole entry): T6 sequence (whole entry) with R88W, T133M
Outline: as §1

OR7E24 (Homo sapiens) = target: T9, OR7E24 (Homo sapiens) (UniProt Q6IFN5)
T9 sequence (whole entry): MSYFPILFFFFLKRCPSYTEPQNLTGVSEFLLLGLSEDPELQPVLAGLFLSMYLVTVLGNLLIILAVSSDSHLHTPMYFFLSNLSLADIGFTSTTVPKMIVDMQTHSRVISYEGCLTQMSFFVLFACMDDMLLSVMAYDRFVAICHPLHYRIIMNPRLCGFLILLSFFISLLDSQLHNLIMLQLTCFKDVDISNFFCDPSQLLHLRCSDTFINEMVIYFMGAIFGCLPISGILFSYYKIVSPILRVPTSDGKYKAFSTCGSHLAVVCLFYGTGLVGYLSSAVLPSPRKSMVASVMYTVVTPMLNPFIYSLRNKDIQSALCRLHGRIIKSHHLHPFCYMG
Outline: as §1

OR7G1 (Homo sapiens) = target: T10, OR7G1 (Homo sapiens) (UniProt Q8NGA0)
T10 sequence (whole entry): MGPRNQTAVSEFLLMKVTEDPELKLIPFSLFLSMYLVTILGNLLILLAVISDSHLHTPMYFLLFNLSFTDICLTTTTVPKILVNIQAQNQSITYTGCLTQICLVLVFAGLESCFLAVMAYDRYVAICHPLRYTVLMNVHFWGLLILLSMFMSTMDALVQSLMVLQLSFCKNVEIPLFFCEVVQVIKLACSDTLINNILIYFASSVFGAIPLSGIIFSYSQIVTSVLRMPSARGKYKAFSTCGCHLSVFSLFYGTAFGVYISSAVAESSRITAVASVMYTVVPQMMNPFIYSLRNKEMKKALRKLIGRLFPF
Outline: as §1

Measured: odorant receptor agonist call

CCC1OC(=O)C(O)=C1C (configuration not stated)
inactive: all assays above

CC(CO)CS (configuration not stated)
inactive: OR7C1 (Homo sapiens) | OR7C2 (Homo sapiens) | OR7D2 (Homo sapiens) | OR7D4 (Homo sapiens) | OR7E24 (Homo sapiens) | OR7G1 (Homo sapiens)

CCC(S)C(C)CO (configuration not stated)
inactive: OR7C1 (Homo sapiens) | OR7C2 (Homo sapiens) | OR7D2 (Homo sapiens) | OR7D4 (Homo sapiens) | OR7E24 (Homo sapiens) | OR7G1 (Homo sapiens)

CC1=C(O)C(=O)OC1C (configuration not stated)
inactive: all assays above

CCCCCC(=O)C(C)C(C)=O (configuration not stated)
inactive: OR7C1 (Homo sapiens) | OR7C2 (Homo sapiens) | OR7D2 (Homo sapiens) | OR7D4 (Homo sapiens) | OR7E24 (Homo sapiens) | OR7G1 (Homo sapiens)

CCCCCCC=CCCC=O
inactive: all assays above

CCC1OC(C)=C(O)C1=O (configuration not stated)
inactive: all assays above

CC1CCCCCCCCCCCCC(=O)C1 (configuration not stated)
inactive: OR7C1 (Homo sapiens) | OR7C2 (Homo sapiens) | OR7D2 (Homo sapiens) | OR7D4 (Homo sapiens) | OR7E24 (Homo sapiens) | OR7G1 (Homo sapiens)

Cc1cnc(C)c(C)n1
inactive: all assays above

CC1=NC(C)C(C)S1 (configuration not stated)
inactive: all assays above

CCCCCC(S)C(C)CO (configuration not stated)
inactive: OR7C1 (Homo sapiens) | OR7C2 (Homo sapiens) | OR7D2 (Homo sapiens) | OR7D4 (Homo sapiens) | OR7E24 (Homo sapiens) | OR7G1 (Homo sapiens)

CCCCC(S)C(C)CO (configuration not stated)
inactive: OR7C1 (Homo sapiens) | OR7C2 (Homo sapiens) | OR7D2 (Homo sapiens) | OR7D4 (Homo sapiens) | OR7E24 (Homo sapiens) | OR7G1 (Homo sapiens)

CC1=C(O)C(=O)C(C)O1 (configuration not stated)
inactive: all assays above

CCCC(S)CCOC(C)=O (configuration not stated)
inactive: all assays above

CC(=O)c1c(C)c([N+](=O)[O-])c(C(C)(C)C)c([N+](=O)[O-])c1C
inactive: OR7C1 (Homo sapiens) | OR7C2 (Homo sapiens) | OR7D2 (Homo sapiens) | OR7D4 (Homo sapiens) | OR7E24 (Homo sapiens) | OR7G1 (Homo sapiens)
